Source: ChEMBL document CHEMBL3244059, “Synthesis and pharmacological activity of a phosphate ester of delta8-tetrahydrocannabinol” (J Med Chem, 1978)
Calls of active or inactive are those of the source. No cut-off for these calls is given here.

Assays:
[1] = Acute toxicity in iv dosed ddN mouse assessed as mortality after 24 hrs; format: organism-based; conditions: in vivo
Procedure, shortened: (§1)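 Mice dosed iv via tail vein, 0.1 mL/10 g body weight; parent compound as suspension in 1% Tween 80, phosphate as solution in saline. Eight animals per dose.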

Mus musculus [2] = experiment: Cataleptogenic activity in iv dosed ddN mouse assessed as induction of catalepsy after 30 mins by bar test; format: functional, organism-based
Procedure, shortened: (§2)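 Catalepsy scored by a modified simple bar test at 30 and 60 min after iv tail-vein injection (0.1 mL/10 g; 1% Tween 80 suspension or saline solution). Eight mice per dose; vehicle controls. ED50 with 95% confidence limits at peak time.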

Mus musculus [3] = experiment: Cataleptogenic activity in iv dosed ddN mouse assessed as induction of catalepsy after 30 to 60 mins by bar test; format: functional; procedure, shortened: as §2
Mus musculus [4] = experiment: Potentiation of thiopental-induced sleep in iv dosed ddN mouse assessed as loss of righting reflex after 60 mins administered with 1% Tween-80; format: functional, organism-based
Procedure, shortened: (§3)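 Pretreatment given iv (saline solution or 1% Tween 80 suspension; vehicle controls for each), followed 30 or 60 min later by thiopental 80 mg/kg iv. Sleep measured as loss of righting reflex. Potentiation counted positive when sleeping time exceeded twice the matching control. Eight mice per dose; ED50 with confidence limits.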

Mus musculus [5] = experiment: Potentiation of thiopental-induced sleep in iv dosed ddN mouse assessed as loss of righting reflex after 30 to 60 mins; format: functional; procedure, shortened: as §3
Mus musculus [6] = experiment: Hypothermic activity in ddN mouse assessed as reduction of rectal temperature at 10 mg/kg, iv after 1 hr; format: functional
Procedure, shortened: (§4)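 Rectal temperature taken with a thermistor thermometer after iv tail-vein dosing at 10 or 20 mg/kg (1% Tween 80 suspension or saline solution). Room held at 23 ± 1 °C; time course followed up to 5 h. Decline reported as mean ± SE of eight mice.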

Mus musculus [7] = experiment: Hypothermic activity in ddN mouse assessed as reduction of rectal temperature at 20 mg/kg, iv after 1 hr; format: functional; procedure, shortened: as §4
Mus musculus [8] = experiment: Acute toxicity in ddN mouse assessed as mortality up to 160 mg/kg, iv after 24 hrs; format: organism-based; parameters: dose 160 mg/kg, route intravenous; conditions: in vivo; procedure, shortened: as §1
Mus musculus [9] = experiment: Cataleptogenic activity in iv dosed ddN mouse assessed as induction of catalepsy after 60 mins by bar test; format: functional; procedure, shortened: as §2
Mus musculus [10] = experiment: Potentiation of thiopental-induced sleep in iv dosed ddN mouse assessed as loss of righting reflex after 60 mins administered with saline; format: functional; procedure, shortened: as §3
Mus musculus [11] = experiment: Hypothermic activity in ddN mouse assessed as reduction of rectal temperature at 10 mg/kg, iv after 2 hrs; format: functional; procedure, shortened: as §4
Mus musculus [12] = experiment: Hypothermic activity in ddN mouse assessed as reduction of rectal temperature at 20 mg/kg, iv after 2 hrs; format: functional; procedure, shortened: as §4
[13] = Drug metabolism in mouse liver homogenates assessed as compound hydrolysis at pH 9.6 after 15 mins by spectrophotometric analysis in presence of alkaline phosphatase; format: ADME, tissue-based; conditions: read-out: Drug metabolism
Procedure, shortened: (§5)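 Substrate (1.5 μmol) incubated at 37 °C with mouse liver homogenate (equivalent to 0.1 g liver) in 0.1 M glycine buffer pH 9.6 or 0.1 M acetate buffer pH 5.0. Sampled at 15, 30 and 60 min. Percent hydrolysis given as mean of duplicate determinations.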

[14] = Drug metabolism in mouse liver homogenates assessed as compound hydrolysis at pH 9.6 after 30 mins by spectrophotometric analysis in presence of alkaline phosphatase; format: ADME, tissue-based; conditions: read-out: Drug metabolism; procedure, shortened: as §5
[15] = Drug metabolism in mouse liver homogenates assessed as compound hydrolysis at pH 9.6 after 60 mins by spectrophotometric analysis in presence of alkaline phosphatase; format: ADME, tissue-based; conditions: read-out: Drug metabolism; procedure, shortened: as §5
[16] = Drug metabolism in mouse liver homogenates assessed as compound hydrolysis at pH 5 after 15 mins by spectrophotometric analysis in presence of alkaline phosphatase; format: ADME, tissue-based; conditions: read-out: Drug metabolism; procedure, shortened: as §5
[17] = Drug metabolism in mouse liver homogenates assessed as compound hydrolysis at pH 5 after 30 mins by spectrophotometric analysis in presence of alkaline phosphatase; format: ADME, tissue-based; conditions: read-out: Drug metabolism; procedure, shortened: as §5
[18] = Drug metabolism in mouse liver homogenates assessed as compound hydrolysis at pH 5 after 60 mins by spectrophotometric analysis in presence of alkaline phosphatase; format: ADME, tissue-based; conditions: read-out: Drug metabolism; procedure, shortened: as §5

SMILES	LD50 at 24 h [1] [mg/kg]	Activity (Mus musculus [2])	ED50 (Mus musculus [3]) [mg/kg]	Activity (Mus musculus [4])	ED50 (Mus musculus [5]) [mg/kg]	T (Mus musculus [6]) [°C]	T (Mus musculus [7]) [°C]	Activity (Mus musculus [8])	Activity (Mus musculus [9]) [%]	Activity (Mus musculus [10]) [%]	T (Mus musculus [11]) [°C]	T (Mus musculus [12]) [°C]	metabolised at 0.25 h [13] [%]	metabolised at 0.5 h [14] [%]	metabolised at 1 h [15] [%]	metabolised at 0.25 h [16] [%]	metabolised at 0.5 h [17] [%]	metabolised at 1 h [18] [%]
CCCCCc1cc(O)c2c(c1)OC(C)(C)[C@@H]1CC=C(C)C[C@@H]21 [DELTA-8-TETRAHYDROCANNABINOL]	27.5	Active	3.3	Active	1.2	3.8	4.8	–	–	–	–	–	–	–	–	–	–	–
CCCCCc1cc2c(c(OP(=O)([O-])[O-])c1)[C@@H]1CC(C)=CC[C@H]1C(C)(C)O2.[Na+].[Na+]	–	–	37	–	17.5	–	–	Non-toxic	10	7	2.4	5	7.8	13.9	24.5	15.3	20.7	29.2
O=[N+]([O-])c1ccc(OP(=O)(O)O)cc1 [p-NITROPHENYLPHOSPHATE]	–	–	–	–	–	–	–	–	–	–	–	–	21.5	36.4	73.6	88.9	96.7	97.7
